Results as given in ChEMBL document CHEMBL3112571, “Benzimidazole CB2 agonists: design, synthesis and SAR” (Bioorg Med Chem Lett, 2014).

What was measured:
Cannabinoid receptor 1 [1] = biological target: T1, Cannabinoid receptor 1 (Homo sapiens, UniProt P21554); test: Agonist activity at human CB1 receptor expressed in CHO-K1 cells assessed as forskolin-induced cAMP accumulation after 1 hr; format: functional, cell-based
Procedure, shortened: (§1)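 CHO-K1 cells (1000/well) expressing human CB1 or CB2 preincubated with compound 15 min at room temperature, then forskolin at EC70 added for a further 30 min at room temperature. cAMP measured by HTRF (d2-cAMP plus anti-cAMP-cryptate, final 1 h room temperature incubation). Values are the average of N = 1 to 3 results.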

Cannabinoid receptor 2 [2] = biological target: T2, Cannabinoid receptor 2 (Homo sapiens, UniProt P34972); test: Agonist activity at human CB2 receptor expressed in CHO-K1 cells assessed as forskolin-induced cAMP accumulation after 1 hr relative to control; format: functional, cell-based; procedure, shortened: as §1
Cannabinoid receptor 2 [3] = biological target: T2, Cannabinoid receptor 2; test: Agonist activity at human CB2 receptor expressed in CHO-K1 cells assessed as forskolin-induced cAMP accumulation after 1 hr; format: functional, cell-based; procedure, shortened: as §1
Homo sapiens = organism: Homo sapiens; test: Selectivity ratio of EC50 for human CB1 receptor to EC50 for human CB2 receptor
Cannabinoid receptor 1 [4] = biological target: T1, Cannabinoid receptor 1; test: Agonist activity at human CB1 receptor expressed in CHO-K1 cells assessed as forskolin-induced cAMP accumulation after 1 hr relative to control; format: functional, cell-based; procedure, shortened: as §1

T1 sequence (P21554 whole entry): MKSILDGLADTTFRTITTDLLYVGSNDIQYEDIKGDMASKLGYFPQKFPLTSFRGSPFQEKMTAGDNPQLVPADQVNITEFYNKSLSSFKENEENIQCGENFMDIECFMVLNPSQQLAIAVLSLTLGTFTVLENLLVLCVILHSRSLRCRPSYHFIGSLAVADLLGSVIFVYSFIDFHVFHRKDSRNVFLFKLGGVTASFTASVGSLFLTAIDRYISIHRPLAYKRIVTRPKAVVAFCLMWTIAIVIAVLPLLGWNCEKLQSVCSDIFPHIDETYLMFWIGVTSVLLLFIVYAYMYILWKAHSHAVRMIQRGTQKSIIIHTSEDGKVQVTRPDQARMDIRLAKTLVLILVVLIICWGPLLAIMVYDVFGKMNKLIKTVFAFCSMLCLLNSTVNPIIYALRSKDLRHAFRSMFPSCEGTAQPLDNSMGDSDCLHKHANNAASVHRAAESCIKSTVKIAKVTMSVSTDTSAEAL
T2 sequence (P34972 whole entry): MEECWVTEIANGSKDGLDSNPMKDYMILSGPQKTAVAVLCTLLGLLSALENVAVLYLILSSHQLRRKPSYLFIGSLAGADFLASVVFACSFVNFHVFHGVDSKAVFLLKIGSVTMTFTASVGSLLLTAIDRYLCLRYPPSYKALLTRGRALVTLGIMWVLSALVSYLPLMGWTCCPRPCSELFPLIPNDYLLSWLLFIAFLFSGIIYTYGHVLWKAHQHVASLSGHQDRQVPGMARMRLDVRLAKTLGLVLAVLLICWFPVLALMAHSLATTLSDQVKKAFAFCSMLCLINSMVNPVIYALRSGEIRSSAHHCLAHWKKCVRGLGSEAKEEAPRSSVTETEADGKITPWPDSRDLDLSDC

O=C(NCc1ncccc1F)c1nc2c(-c3ccccc3)cccc2[nH]1 was tested, and the EC50 (Cannabinoid receptor 1 [1]) was greater than 17000 nM, the Emax (Cannabinoid receptor 2 [2]) was 39% and the EC50 (Cannabinoid receptor 2 [3]) was 1440 nM.

Compound CC(C)(C)CNC(=O)c1nc2c(-c3ccccc3)cccc2n1CC(F)(F)F has an EC50 (Cannabinoid receptor 1 [1]) greater than 17000 nM and an EC50 (Cannabinoid receptor 2 [3]) greater than 17000 nM.

Work on O=C(NCC(O)CO)c1nc2c(-c3ccccc3)cccc2[nH]1 (stereo not given) yielded an EC50 (Cannabinoid receptor 1 [1]) greater than 17000 nM, an Emax (Cannabinoid receptor 2 [2]) of 75% and an EC50 (Cannabinoid receptor 2 [3]) of 6.3 nM.

Work on O=C(NC12CC3CC(CC(C3)C1)C2)c1nc2c(-c3ccccc3)cccc2[nH]1 yielded a Ratio EC50 (Homo sapiens) of 65, an EC50 (Cannabinoid receptor 1 [1]) of 123 nM and an Emax (Cannabinoid receptor 1 [4]) of 100%. For the same compound, the Emax (Cannabinoid receptor 2 [2]) was 99% and the EC50 (Cannabinoid receptor 2 [3]) was 1.9 nM.

For O=C(NCC1(CO)CCCCC1)c1nc2c(-c3ccccc3)cccc2[nH]1, the EC50 (Cannabinoid receptor 1 [1]) was greater than 17000 nM, the Emax (Cannabinoid receptor 2 [2]) was 92% and the EC50 (Cannabinoid receptor 2 [3]) was 43 nM.

In the case of CCn1c(C(=O)NCc2ccc(C#N)cc2)nc2c(-c3ccccc3)cccc21, the EC50 (Cannabinoid receptor 1 [1]) is reported as greater than 17000 nM, the Emax (Cannabinoid receptor 2 [2]) is reported as 99% and the EC50 (Cannabinoid receptor 2 [3]) is reported as 84 nM.

With O=C(NCC1(CO)CCCC1)c1nc2c(-c3ccccc3)cccc2[nH]1 the EC50 (Cannabinoid receptor 1 [1]) was greater than 17000 nM, the Emax (Cannabinoid receptor 2 [2]) was 93% and the EC50 (Cannabinoid receptor 2 [3]) was 24.6 nM.

Compound O=C(NCC1(CO)CCCC1)c1nc2c(-c3ccccc3)cccc2n1CC(F)(F)F has an EC50 (Cannabinoid receptor 1 [1]) greater than 17000 nM and an EC50 (Cannabinoid receptor 2 [3]) greater than 17000 nM.

With O=C(NCc1ccccc1Cl)c1nc2c(-c3ccccc3)cccc2[nH]1 the EC50 (Cannabinoid receptor 1 [1]) was greater than 17000 nM, the Emax (Cannabinoid receptor 2 [2]) was 64% and the EC50 (Cannabinoid receptor 2 [3]) was 443 nM.

O=C(NCc1cccc(Cl)c1)c1nc2c(-c3ccccc3)cccc2[nH]1 was tested, and the EC50 (Cannabinoid receptor 1 [1]) was greater than 17000 nM, the Emax (Cannabinoid receptor 2 [2]) was 67% and the EC50 (Cannabinoid receptor 2 [3]) was 165 nM.

O=C(NCc1cccc(C(F)(F)F)c1)c1nc2c(-c3ccccc3)cccc2[nH]1 gave an EC50 (Cannabinoid receptor 1 [1]) greater than 17000 nM, an Emax (Cannabinoid receptor 2 [2]) of 69% and an EC50 (Cannabinoid receptor 2 [3]) of 256 nM.

O=C(NCc1ccccc1)c1nc2c(-c3ccccc3)cccc2[nH]1 was tested, and the EC50 (Cannabinoid receptor 1 [1]) was greater than 17000 nM, the Emax (Cannabinoid receptor 2 [2]) was 64% and the EC50 (Cannabinoid receptor 2 [3]) was 991 nM.

Work on O=C(NCc1ccccc1F)c1nc2c(-c3ccccc3)cccc2[nH]1 yielded an EC50 (Cannabinoid receptor 1 [1]) greater than 17000 nM, an Emax (Cannabinoid receptor 2 [2]) of 49% and an EC50 (Cannabinoid receptor 2 [3]) of 256 nM.

For O=C(NC1(CO)CCCCC1)c1nc2c(-c3ccccc3)cccc2[nH]1, the EC50 (Cannabinoid receptor 1 [1]) was greater than 17000 nM, the Emax (Cannabinoid receptor 2 [2]) was 82% and the EC50 (Cannabinoid receptor 2 [3]) was 236 nM.

For CCn1c(C(=O)NCc2cncnc2)nc2c(-c3ccccc3)cccc21, the EC50 (Cannabinoid receptor 1 [1]) was greater than 17000 nM, the Emax (Cannabinoid receptor 2 [2]) was 89% and the EC50 (Cannabinoid receptor 2 [3]) was 1100 nM.

Compound CCn1c(C(=O)NCc2ccccc2Cl)nc2c(-c3ccccc3)cccc21 has a Ratio EC50 (Homo sapiens) of 92, an EC50 (Cannabinoid receptor 1 [1]) of 913 nM and an Emax (Cannabinoid receptor 1 [4]) of 87%. For the same compound, the Emax (Cannabinoid receptor 2 [2]) was 101% and the EC50 (Cannabinoid receptor 2 [3]) was 9.9 nM.

O=C(NC12CC3CC(CC(C3)C1)C2)c1nc(C(O)c2cccnc2)c2ccccn12 (racemic) gave an IC50 (Cannabinoid receptor 1 [1]) of 3880 nM, an Activity (Cannabinoid receptor 1 [4]) of 82% and an Activity (Cannabinoid receptor 2 [2]) of 88%. For the same compound, the IC50 (Cannabinoid receptor 2 [3]) was 4.5 nM.

CCn1c(C(=O)NCc2cccc(Cl)c2)nc2c(-c3ccccc3)cccc21 was tested, and the Ratio EC50 (Homo sapiens) was greater than 425, the EC50 (Cannabinoid receptor 1 [1]) was greater than 17000 nM and the Emax (Cannabinoid receptor 2 [2]) was 87%. The EC50 (Cannabinoid receptor 2 [3]) was 40 nM.

With CCn1c(C(=O)NCC(C)(C)C)nc2c(-c3ccccc3)cccc21 the EC50 (Cannabinoid receptor 1 [1]) was 913 nM, the Emax (Cannabinoid receptor 1 [4]) was 87% and the Emax (Cannabinoid receptor 2 [2]) was 67%. The EC50 (Cannabinoid receptor 2 [3]) was 490 nM.

CCn1c(C(=O)NCc2ccccc2F)nc2c(-c3ccccc3)cccc21 gave an EC50 (Cannabinoid receptor 1 [1]) greater than 17000 nM, an Emax (Cannabinoid receptor 2 [2]) of 98% and an EC50 (Cannabinoid receptor 2 [3]) of 45 nM.

In the case of CCn1c(C(=O)NCC2(CO)CCCC2)nc2c(-c3ccccc3)cccc21, the EC50 (Cannabinoid receptor 1 [1]) is reported as greater than 17000 nM, the Emax (Cannabinoid receptor 2 [2]) is reported as 68% and the EC50 (Cannabinoid receptor 2 [3]) is reported as 1260 nM.

With O=C(NCC1(CO)CCCCC1)c1nc2c(-c3ccccc3)cccc2n1CC(F)(F)F the EC50 (Cannabinoid receptor 1 [1]) was greater than 17000 nM, the Emax (Cannabinoid receptor 2 [2]) was 45% and the EC50 (Cannabinoid receptor 2 [3]) was 1970 nM.

Compound CC(C)(C)CNC(=O)c1nc2c(-c3ccccc3)cccc2[nH]1 has a Ratio EC50 (Homo sapiens) greater than 1160, an EC50 (Cannabinoid receptor 1 [1]) greater than 17000 nM and an Emax (Cannabinoid receptor 2 [2]) of 95%. The EC50 (Cannabinoid receptor 2 [3]) was 14.7 nM.
